Test [1] is described as follows: (§1) Inhibition of calmodulin-dependent Phosphodiesterase. In a few lines:
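Calmodulin-dependent cAMP phosphodiesterase assayed with cyclic [8-3H]AMP as substrate. Tritiated AMP was converted to adenosine by snake venom 5'-nucleotidase, and nucleosides were separated from substrate on Dowex anion exchange resin with 3 mM acetic acid. Basal, calmodulin-independent activity was taken with 1 mM EGTA. Compounds were added in DMSO at several concentrations. IC50 is the mean of triplicates ± standard error.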

The subject of test [2] is MCF7. The test can be described thus: In vitro cytotoxicity against hormone-responsive MCF-7 cell line. Format: functional, cell-based. To be noted: Homo sapiens. In a few lines:
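MCF-7 cells kept in DMEM with L-glutamine, gentamycin, fungisone, insulin and 5% FBS. For the assay, 5 × 10³ cells/well were plated in DMEM with 2% carbon-stripped FBS and held 24 h at 37 °C. Compounds were then added in fresh medium for 24 h. Viable cells were read by MTT, triplicate wells per concentration, and IC50 was taken from four concentrations.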

Test [3] can be described thus: as §1. The source holds these as a separate data set.

One may read the IC50 as the concentration that gives 50% inhibition. Read a low IC50 as greater potency. In the case of `CC/C(=C(\c1ccc(O)cc1)c1ccc(OCCN(C)C)cc1)c1ccccc1`, the IC50 in test [1] turned out to be 19 µM; in test [2] it was 15.5 µM.

In test [1], `CC/C(=C(\c1ccc(I)cc1)c1ccc(OCCCN(C)C)cc1)c1ccccc1` registered an IC50 of 1.4 µM. This lies in the single-digit micromolar range.

As to `CC/C(=C(\c1ccc(I)cc1)c1ccc(OCCCCN2CCCC2)cc1)c1ccccc1`, the concentration for half-maximal inhibition (IC50) came out at 1 µM in test [1] and 4 µM in test [2].

In test [1], `CC/C(=C(\c1ccc(I)cc1)c1ccc(OCCCCN(C)C)cc1)c1ccccc1` came in with an IC50 of 1.3 µM.

`CC/C(=C(\c1ccc(I)cc1)c1ccc(OCCCN2CCCC2)cc1)c1ccccc1`: the values for the IC50 in test [1] and in test [2] were 1.1 µM and 4.5 µM, respectively.

For `CCCCc1ccc(/C(=C(\CC)c2ccccc2)c2ccc(OCCN(C)C)cc2)cc1`, in test [1], the IC50 is 3.7 µM.

In test [1], `C#Cc1ccc(/C(=C(\CC)c2ccccc2)c2ccc(OCCN(C)C)cc2)cc1` gave an IC50 of 4.6 µM. The IC50 values of the last two compounds are within 1.5-fold of each other.

On to `C#Cc1ccc(/C(=C(\CC)c2ccccc2)c2ccc(OCCN3CCCC3)cc2)cc1`, for which the IC50 in test [1] came out at 3.3 µM; in test [2] it was 14.7 µM.

Take `CC/C(=C(\c1ccc(I)cc1)c1ccc(OCCN(C)C)cc1)c1ccccc1`: the IC50 in test [1] stood at 2.3 µM.

Consider `CCCCc1ccc(/C(=C(\CC)c2ccccc2)c2ccc(OCCN3CCCC3)cc2)cc1`, for which the midpoint of inhibition in test [1], the IC50, lay at 1.8 µM.

In the case of `CC/C(=C(\c1ccc(I)cc1)c1ccc(OCCN2CCCC2)cc1)c1ccccc1` [IDOXIFENE], the figures for the IC50 in test [1] and in test [2] were 1.5 µM and 7.3 µM, respectively.

Consider `CC/C(=C(\c1ccccc1)c1ccc(OCCN(C)C)cc1)c1ccccc1` [TAMOXIFEN], for which the IC50 was determined as 6.8 µM in test [3] and 14 µM in test [2].

These data come from ChEMBL document CHEMBL1128750 (J Med Chem, 1995).
